Measured values as given in ChEMBL document CHEMBL2046346, “Discovery of phenylpropanoic acid derivatives containing polar functionalities as potent and orally bioavailable G protein-coupled receptor 40 agonists for the treatment of type 2 diabetes” (J Med Chem, 2012).
pEC50, pKi: −log10 of the molar value. Active and inactive are the calls of the source. The rule behind the calls is not given here.

How the values were obtained:
[1] = biological target: T1, Free fatty acid receptor 1 (Homo sapiens, UniProt O14842); assay: Displacement of 3-[4-({2',6'-dimethyl-6-[(4-[3H])phenylmethoxy]biphenyl-3-yl}methoxy)phenyl] propanoic acid from human GPR40 receptor expressed in CHO cell membrane after 90 mins by liquid scintillation counting in the presence of 0.2% BSA; format: cell membranes
How it was run: (§1)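 Membranes from CHO lines stably expressing human or rat GPR40, buffer 25 mmol/L Tris-HCl pH 7.5, 5 mmol/L EDTA, protease inhibitors, 0.05% CHAPS, 0.2% fatty-acid-free BSA. Tritiated ligand at 2 or 6 nmol/L with graded test compound, 90 min room temperature, GF/C filtration, scintillation counting. Nonspecific binding: 10 μmol/L unlabeled ligand. IC50 by nonlinear regression, Ki = IC50/(1+[L]/Kd).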

[2] = biological target: Free fatty acid receptor 1 (Rattus norvegicus, UniProt Q8K3T4); assay: Displacement of 3-[4-({2',6'-dimethyl-6-[(4-[3H])phenylmethoxy]biphenyl-3-yl}methoxy)phenyl] propanoic acid from rat GPR40 receptor expressed in CHO cell membrane after 90 mins by liquid scintillation counting in the presence of 0.2% BSA; format: cell membranes; how it was run: as §1
[3] = biological target: T1, Free fatty acid receptor 1; assay: Agonist activity at human GPR40 receptor expressed in CHO cells assessed as increase in intracellular calcium level for 90 secs by FLIPR assay in the presence of 0.1% BSA; format: functional, cell-based
How it was run: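 CHO dhfr cells stably expressing human GPR40 plated overnight, loaded 60 min at 37 °C with Fluo 4 AM (2.5 μg/mL), 2.5 mmol/L probenecid, 0.1% fatty acid-free BSA. Ca2+ rise after compound addition read 90 s; response scaled between vehicle (0%) and 10 μM γ-linolenic acid (100%).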

[4] = Lipophilicity, log D of the compound by RP-HPLC analysis; format: physicochemical
[5] = Cytotoxicity against human HepG2 cells assessed as intracellular ATP level at 30 uM after 24 hrs by ATPlite assay relative to control; format: cell-based; conditions: read-out: Activity
How it was run: (§2)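 HepG2 cells seeded 2 × 10^4/well, treated 1 day in DMEM with 0.5% FBS, 2 mM L-glutamine, 1 mM pyruvate. ATP measured by ATPlite luminescence; % of 1% DMSO control (RLU ratio ×100), n = 3.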

[6] = Cytotoxicity against human HepG2 cells assessed as intracellular ATP level at 10 uM after 24 hrs by ATPlite assay relative to control; format: cell-based; conditions: read-out: Activity; how it was run: as §2
[7] = tested on: HepG2; assay: Induction of apoptosis in human HepG2 cells assessed as caspase 3/7 activity at 30 uM after 24 hrs by caspase Glo assay relative to staurosporine; format: cell-based; conditions: hepg2, 24 h
How it was run: (§3)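 HepG2 cells seeded 2 × 10^4/well, treated 1 day in DMEM with 0.5% FBS, 2 mM L-glutamine, 1 mM pyruvate. Caspase-Glo 3/7 luminescence; activity = (compound − 1% DMSO)/(30 μM staurosporine − 1% DMSO) ×100, n = 3.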

[8] = tested on: HepG2; assay: Induction of apoptosis in human HepG2 cells assessed as caspase 3/7 activity at 10 uM after 24 hrs by caspase Glo assay relative to staurosporine; format: cell-based; conditions: hepg2, 24 h; how it was run: as §3
[9] = Metabolic stability in human hepatic microsomes; format: ADME; conditions: liver microsomes, read-out: Stability
[10] = Metabolic stability in rat hepatic microsomes; format: ADME; conditions: liver microsomes, read-out: Stability
[11] = species on record: Rattus norvegicus; assay: Insulinotropic activity in rat INS1(833/15) cells assessed as increase in insulin secretion after 2 hrs by competitive enzyme immunoassay in the presence of 11 mM glucose; format: functional, cell-based
How it was run: (§4)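 INS-1 833/15 cells seeded on poly-L-lysine, cultured 2 days, preincubated in KRBH (0.2% FFA-free BSA) with 1 mM glucose, then 2 h in KRBH at 1–16 mM glucose with or without compound (DMSO vehicle). Secreted insulin by EIA; expressed as fold over 1 mM glucose alone, mean ± SD (n = 3–6).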

[12] = species on record: Rattus norvegicus; assay: Insulinotropic activity in rat INS1(833/15) cells assessed as increase in insulin secretion at >0.1 uM after 2 hrs by competitive enzyme immunoassay in the presence of 11 mM glucose; format: functional, cell-based; how it was run: as §4
[13] = species on record: Rattus norvegicus; assay: Insulinotropic activity in rat INS1(833/15) cells assessed as increase in insulin secretion at 1 uM after 2 hrs by competitive enzyme immunoassay in the presence of >6 mM glucose; format: functional, cell-based; how it was run: as §4
[14] = species on record: Rattus norvegicus; assay: Insulinotropic activity in rat INS1(833/15) cells assessed as increase in insulin secretion at 1 uM after 2 hrs by competitive enzyme immunoassay in the presence of 1 mM glucose; format: functional, cell-based; how it was run: as §4
[15] = species on record: Rattus norvegicus; assay: Insulinotropic activity in rat INS1(833/15) cells assessed as increase in insulin secretion at 1 uM after 2 hrs by competitive enzyme immunoassay in the presence of 4 mM glucose; format: functional, cell-based; how it was run: as §4
[16] = species on record: Rattus norvegicus; assay: Insulinotropic activity in rat INS1(833/15) cells assessed as increase in insulin secretion at 1 uM after 2 hrs by competitive enzyme immunoassay in the presence of 16 mM glucose; format: functional, cell-based; how it was run: as §4
[17] = species on record: Rattus norvegicus; assay: Insulinotropic activity in rat INS1(833/15) cells assessed as increase in insulin secretion at 10 uM after 2 hrs by competitive enzyme immunoassay in the presence of low concentration of glucose; format: functional, cell-based; how it was run: as §4
[18] = species on record: Rattus norvegicus; assay: Insulinotropic activity in rat INS1(833/15) cells assessed as increase in insulin secretion at 10 uM after 2 hrs by competitive enzyme immunoassay in the presence of 11 mM glucose; format: functional, cell-based; how it was run: as §4
[19] = species on record: Rattus norvegicus; assay: Insulinotropic activity in rat INS1(833/15) cells assessed as increase in insulin secretion at 10 uM after 2 hrs by competitive enzyme immunoassay in the presence of 16 mM glucose; format: functional, cell-based; how it was run: as §4

Sequence of Free fatty acid receptor 1 (Rattus norvegicus, UniProt Q8K3T4) (Q8K3T4 whole entry): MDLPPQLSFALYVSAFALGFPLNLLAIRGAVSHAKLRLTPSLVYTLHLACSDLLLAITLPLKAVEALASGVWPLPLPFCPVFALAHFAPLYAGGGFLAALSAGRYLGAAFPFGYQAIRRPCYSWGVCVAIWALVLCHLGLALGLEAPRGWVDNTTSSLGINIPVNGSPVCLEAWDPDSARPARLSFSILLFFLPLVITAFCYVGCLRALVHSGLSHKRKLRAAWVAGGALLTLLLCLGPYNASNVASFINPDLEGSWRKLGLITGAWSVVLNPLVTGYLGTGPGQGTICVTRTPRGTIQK
T1 sequence (O14842 whole entry): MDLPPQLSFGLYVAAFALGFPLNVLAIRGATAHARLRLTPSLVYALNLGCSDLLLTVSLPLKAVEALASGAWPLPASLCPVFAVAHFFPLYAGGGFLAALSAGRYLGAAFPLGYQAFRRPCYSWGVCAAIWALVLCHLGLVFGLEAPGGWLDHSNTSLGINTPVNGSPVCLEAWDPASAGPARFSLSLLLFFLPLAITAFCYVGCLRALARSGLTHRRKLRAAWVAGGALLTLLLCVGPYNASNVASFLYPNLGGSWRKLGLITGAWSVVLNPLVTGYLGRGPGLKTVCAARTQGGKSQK

| Structure (SMILES) | pKi [1] | pKi [2] | pEC50 [3] | logD [4] | viability at 24 h, 30 µM [5] [%] | viability at 24 h, 10 µM [6] [%] | Activity [7] [%] | Activity [8] [%] | microsomal CLint [9] [µL/min/mg] | other results |
| --- | --- | --- | --- | --- | --- | --- | --- | --- | --- | --- |
| COc1ccc(COc2ccc(CCC(=O)O)cc2)cc1-c1c(C)cccc1C | 7.33 | 7.06 | 7.70 | 3.38 |  |  |  |  |  |  |
| Cc1cccc(Oc2cc(C)c(-c3cccc(COc4ccc(CCC(=O)O)c(F)c4)c3)c(C)c2)n1.Cl | 7.92 | 8.17 | 7.51 | 4.23 | 47.5 | 56.7 | 41.1 | -0.4 |  |  |
| Cc1cc(OCC2(O)CCS(=O)(=O)CC2)cc(C)c1-c1cccc(COc2ccc(CCC(=O)O)c(F)c2)c1 | 7.72 | 8.09 | 7.82 | 2.78 | 61.5 | 88.6 | 2.8 | -0.2 |  |  |
| CCS(=O)(=O)CCOc1cc(C)c(-c2cccc(COc3ccc(CCC(=O)O)c(F)c3)c2)c(C)c1 | 7.82 | 8.38 | 7.60 | 3.02 | 32.5 | 79.8 | 17.7 | -1.1 | 6 | microsomal CLint [10]: 10 µL/min/mg |
| Cc1cccc(C)c1-c1cccc(COc2ccc(CCC(=O)O)c(F)c2)c1 |  | 7.44 |  |  |  |  |  |  | 69 | microsomal CLint [10]: 39 µL/min/mg |
| Cc1cc(OC2CCS(=O)(=O)CC2)cc(C)c1-c1cccc(COc2ccc(CCC(=O)O)c(F)c2)c1 | 7.80 | 8.19 | 7.60 | 3.06 | 38 | 79.8 | 28.9 | -0.5 | 3 | Activity [11]: Dose-dependent effect; Activity [12]: Active; Activity [13]: Active; Activity [14]: inactive; Activity [15]: inactive; Activity [16]: Active |
| Cc1cccc(C)c1-c1cccc(COc2ccc(CCC(=O)O)cc2)c1C | 7.24 | 7.52 | 7.40 | 4.22 |  |  |  |  |  |  |
| Cc1cccc(C)c1-c1cccc(COc2ccc(CCC(=O)O)cc2)c1 | 7.34 | 7.57 | 7.66 | 4.04 |  |  |  |  | 28 | microsomal CLint [10]: 34 µL/min/mg |
| CCS(=O)(=O)CCOc1cc(C)c(-c2cccc(CNc3ccc(CCC(=O)O)c(F)c3)c2)c(C)c1 | 7.70 | 8.35 | 7.00 | 2.39 | 45.7 | 79.8 | -0.9 | -1 | 2 |  |
| Cc1cc(OCc2ccccc2)cc(C)c1-c1cccc(COc2ccc(CCC(=O)O)cc2)c1 | 7.82 | 8.17 | 7.85 | 5.08 |  |  |  |  |  |  |
| Cc1cc(OC2CCOCC2)cc(C)c1-c1cccc(COc2ccc(CCC(=O)O)c(F)c2)c1 | 7.70 | 8.17 | 7.64 | 4.1 | 38.1 | 60.3 | 42.8 | 0.9 |  |  |
| Cc1cc(OCCCN2CCCC2=O)cc(C)c1-c1cccc(COc2ccc(CCC(=O)O)c(F)c2)c1 | 7.68 | 8.01 | 7.49 | 3.51 | 30.3 | 54.1 | 20.3 | 0.2 | 7 | microsomal CLint [10]: 5 µL/min/mg |
| CC(C)[C@H]1CC[C@H](C(=O)N[C@H](Cc2ccccc2)C(=O)O)CC1 |  |  |  |  |  |  |  |  |  | Activity [17]: Active; Activity [18]: Active; Activity [19]: Active |
| Cc1cc(OC2CCS(=O)(=O)CC2)cc(C)c1-c1cccc(CNc2ccc(CCC(=O)O)c(F)c2)c1 | 7.74 | 8.29 | 7.64 | 2.44 | 60.7 | 78.8 | -0.7 | -0.5 |  |  |
| CCOCCOc1cc(C)c(-c2cccc(COc3ccc(CCC(=O)O)c(F)c3)c2)c(C)c1 | 7.92 | 8.35 | 8.35 | 4.14 |  |  |  |  | 8 |  |
| COc1cc(C)c(-c2cccc(COc3ccc(CCC(=O)O)cc3)c2)c(C)c1 | 7.60 | 8.21 | 7.92 | 3.83 |  |  |  |  |  |  |
| CCOCCOc1cc(C)c(-c2cccc(COc3ccc(CCC(=O)O)cc3)c2)c(C)c1 | 7.64 | 8.00 | 7.89 | 3.89 |  |  |  |  |  |  |
| CCOCCOc1cc(C)c(-c2cccc(CNc3ccc(CCC(=O)O)c(F)c3)c2)c(C)c1.Cl | 7.74 | 8.21 | 7.59 | 3.49 | 48.5 | 9.9 | 1.2 | 5.3 |  |  |
| COc1cc(COc2ccc(CCC(=O)O)c(F)c2)cc(-c2c(C)cccc2C)c1 | 7.00 | 6.92 |  | 4.16 |  |  |  |  |  |  |
| Cc1cc(OCC2CC2)cc(C)c1-c1cccc(COc2ccc(CCC(=O)O)cc2)c1 | 7.80 | 8.25 | 7.82 | 4.61 |  |  |  |  |  |  |
| COc1ccc(-c2c(C)cccc2C)cc1COc1ccc(CCC(=O)O)cc1 | 6.28 | 5.00 |  | 4.04 |  |  |  |  |  |  |
